From the RNAGym collection of RNA variant scans (doi:10.1002/anie.201605470)

B1: Osa-1-4 twister ribozyme (parent)
chain: CCGCCUAACACUGCCAAUGCCGGUCCCAAGCCCGGAUAAAAGUGGAGGGGGCGG

Variants of: B1
Experiment: self-cleavage, relative activity (ratio to wild type); higher = more cleavage; co-transcriptional
In short: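 A DNA template was synthesised for a 54-nucleotide twister ribozyme from Oryza sativa, with 97 % wild-type base and 1 % of each other base at each of the 48 positions downstream of the cleavage site. The ribozyme cleaved itself co-transcriptionally during 2 h of in vitro transcription at 37 °C. Reverse transcription with a template-switching oligonucleotide, PCR amplification and deep sequencing followed, and cleavage status came from reads with or without upstream sequence. Relative activity is the fraction cleaved normalised to wild type.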

Point of comparison: CCGCCUAACACUGCCAAUGCCGGUCCCAAGCGCGGAUAAAAGUGGAGGGGGGGG [C32G C52G], self-cleavage 0.16. Against it:
- CCGCCUAACACUGCCAAUGCCGGUCCCAAGCGCGGAUAAAAGUGGAGGGGGCGA [C32G G54A] — lower, 0.15
- CCGCCUAACACUGCCAAUGCCGGUCCCAAGCGCGGAUAAAAGUGGAGGGGGCGU [C32G G54U] — higher, 0.25
- CCGCCUAACACUGCCAAUGCCGGUCCCAAGCGCGGAUAAAAGUGGAGGGGGCGC [C32G G54C] — lower, 0.09
- CCGCCUAACACUGCCAAUGCCGGUCCCAAGCGCGGAUAAAAGAGGAGGGGGCGG [C32G U43A] — lower, 0.1
- CCGCCUAACACUGCCAAUGCCGGUCCCAAGCGCGGAUAAAAGGGGAGGGGGCGG [C32G U43G] — lower, 0.11
- CCGCCUAACACUGCCAAUGCCGGUCCCAAGCGCGGAUAAAAGCGGAGGGGGCGG [C32G U43C] — lower, 0.09
- CCGCCUAACACUGCCAAUGCCGGUCCCAAGCGCGGAUAAAAGUUGAGGGGGCGG [C32G G44U] — lower, 0.08
- CCGCCUAACACUGCCAAUGCCGGUCCCAAGCGCGGAUAAAAGUAGAGGGGGCGG [C32G G44A] — lower, 0.11
- CCGCCUAACACUGCCAAUGCCGGUCCCAAGCGCGGAUAAAAGUCGAGGGGGCGG [C32G G44C] — lower, 0.07
- CCGCCUAACACUGCCAAUGCCGGUCCCAAGCGCCGAUAAAAGUGGAGGGGGCGG [C32G G34C] — lower, 0.06
- CCGCCUAACACUGCCAAUGCCGGUCCCAAGCGCUGAUAAAAGUGGAGGGGGCGG [C32G G34U] — lower, 0.08
- CCGCCUAACACUGCCAAUGCCGGUCCCAAGCGCAGAUAAAAGUGGAGGGGGCGG [C32G G34A] — lower, 0.09
- CCGCCUAACACUGCCAAUGCCGGUCCCAAGCGCGGAUAAAAGUGCAGGGGGCGG [C32G G45C] — lower, 0.03
- CCGCCUAACACUGCCAAUGCCGGUCCCAAGCGCGGAUAAAAGUGUAGGGGGCGG [C32G G45U] — lower, 0.04
- CCGCCUAACACUGCCAAUGCCGGUCCCAAGCGCGGAUAAAAGUGAAGGGGGCGG [C32G G45A] — lower, 0.05
- CCGCCUAACACUGCCAAUGCCGGUCCCAAGCGCGGAUAAAAGUGGAGGGGGUGG [C32G C52U] — higher, 0.2
- CCGCCUAACACUGCCAAUGCCGGUCCCAAGCGCGGAUAAAAGUGGAGGGGGAGG [C32G C52A] — lower, 0.12
- CCGCCUAACACUGCCAAUGCCGGUCCCAAGCGCGGAUAAAAGUGGAGUGGGCGG [C32G G48U] — lower, 0.03
- CCGCCUAACACUGCCAAUGCCGGUCCCAAGCGCGGAUAAAAGUGGAGCGGGCGG [C32G G48C] — lower, 0.04
- CCGCCUAACACUGCCAAUGCCGGUCCCAAGCGCGGAUAAAAGUGGAGAGGGCGG [C32G G48A] — lower, 0.05
- CCGCCUAACACUGCCAAUGCCGGUCCCAAGCUCAGAUAAAAGUGGAGGGGGCGG [C32U G34A] — lower, 0.09
- CCGCCUAACACUGCCAAUGCCGGUCCCAAGCUCUGAUAAAAGUGGAGGGGGCGG [C32U G34U] — lower, 0.08
- CCGCCUAACACUGCCAAUGCCGGUCCCAAGCUCCGAUAAAAGUGGAGGGGGCGG [C32U G34C] — lower, 0.07
- CCGCCUAACACUGCCAAUGCCGGUCCCAAGCGCGGAUAAAAGUGGAGGGGGCAG [C32G G53A] — lower, 0.1
- CCGCCUAACACUGCCAAUGCCGGUCCCAAGCGCGGAUAAAAGUGGAGGGGGCCG [C32G G53C] — lower, 0.06
- CCGCCUAACACUGCCAAUGCCGGUCCCAAGCGCGGAUAAAAGUGGAGGGGGCUG [C32G G53U] — lower, 0.07
- CCGCCUAACACUGCCAAUCCCGGUCCCAAGCUCGGAUAAAAGUGGAGGGGGCGG [C32U G19C] — lower, 0.03
- CCGCCUAACACUGCCAAUUCCGGUCCCAAGCUCGGAUAAAAGUGGAGGGGGCGG [C32U G19U] — lower, 0.05
- CCGCCUAACACUGCCAAUACCGGUCCCAAGCUCGGAUAAAAGUGGAGGGGGCGG [C32U G19A] — lower, 0.1
- CCGCCUAACACUGCCAAUGCCGGUCCCAAGCGCGGAUAAAAGUGGAGGGGCCGG [C32G G51C] — lower, 0.05
- CCGCCUAACACUGCCAAUGCCGGUCCCAAGCGCGGAUAAAAGUGGAGGGGACGG [C32G G51A] — lower, 0.09
- CCGCCUAACACUGCCAAUGCCGGUCCCAAGCGCGGAUAAAAGUGGAGGGGUCGG [C32G G51U] — lower, 0.07
- CCGCCUAACACUGCCAAUGCCGAUCCCAAGCUCGGAUAAAAGUGGAGGGGGCGG [C32U G23A] — higher, 0.85
- CCGCCUAACACUGCCAAUGCCGUUCCCAAGCUCGGAUAAAAGUGGAGGGGGCGG [C32U G23U] — lower, 0.12
- CCGCCUAACACUGCCAAUGCCGCUCCCAAGCUCGGAUAAAAGUGGAGGGGGCGG [C32U G23C] — lower, 0.03
- CCGCCUAACACUACCAAUGCCGGUCCCAAGCUCGGAUAAAAGUGGAGGGGGCGG [C32U G13A] — lower, 0.03
- CCGCCUAACACUUCCAAUGCCGGUCCCAAGCUCGGAUAAAAGUGGAGGGGGCGG [C32U G13U] — lower, 0.01
- CCGCCUAACACUCCCAAUGCCGGUCCCAAGCUCGGAUAAAAGUGGAGGGGGCGG [C32U G13C] — lower, 0.01
- CCGCCUAACACUGCCAAUGCCGUUCCCAAGCGCGGAUAAAAGUGGAGGGGGCGG [C32G G23U] — higher, 0.29
- CCGCCUAACACUGCCAAUGCCGCUCCCAAGCGCGGAUAAAAGUGGAGGGGGCGG [C32G G23C] — lower, 0.08
- CCGCCUAACACUGCCAAUGCCGAUCCCAAGCGCGGAUAAAAGUGGAGGGGGCGG [C32G G23A] — higher, 0.27
- CCGCCUAACACUGCCAAUGCCGGUCCCAAACUCGGAUAAAAGUGGAGGGGGCGG [C32U G30A] — lower, 0.02
- CCGCCUAACACUGCCAAUGCCGGUCCCAAUCUCGGAUAAAAGUGGAGGGGGCGG [C32U G30U] — lower, 0.02
- CCGCCUAACACUGCCAAUGCCGGUCCCAACCUCGGAUAAAAGUGGAGGGGGCGG [C32U G30C] — lower, 0.02
- CCGCCUAACACAGCCAAUGCCGGUCCCAAGCGCGGAUAAAAGUGGAGGGGGCGG [C32G U12A] — lower, 0.12
- CCGCCUAACACCGCCAAUGCCGGUCCCAAGCGCGGAUAAAAGUGGAGGGGGCGG [C32G U12C] — lower, 0.08
- CCGCCUAACACGGCCAAUGCCGGUCCCAAGCGCGGAUAAAAGUGGAGGGGGCGG [C32G U12G] — lower, 0.06
